The results in this text go back to ChEMBL document CHEMBL1649529, “Identifying exposure targets for treatment of staphylococcal pneumonia with ceftobiprole” (Antimicrob Agents Chemother, 2009).

The test system of data set [1] is Staphylococcus aureus. In words: Antibacterial activity against methicillin-susceptible Staphylococcus aureus clinical isolates. It counts as functional. A digest of the protocol:
(§1)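 MICs determined by CLSI dilution methodology for aerobically growing bacteria; the active drug, not the prodrug, was used for in vitro testing.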

Data set [2] has as its system Staphylococcus aureus. In words: Antibacterial activity against community-acquired methicillin-resistant Staphylococcus aureus clinical isolates. The data set is classed as functional. A digest of the protocol:
as §1

The subject of data set [3] is Staphylococcus aureus. Briefly: Antibacterial activity against hospital-acquired methicillin-resistant Staphylococcus aureus clinical isolates. The data set is classed as functional. A digest of the protocol: as §1
The nature of data set [4]: AUC in plasma of mouse. It counts as ADME, cell-free. A digest of the protocol: (§2)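 Neutropenic (cyclophosphamide) female BALB/c mice were infected with S. aureus in 3% mucin by aspiration. At 6 h they received single sc doses of prodrug (1.0–25.0 mg/kg, in sterile water). Plasma was sampled at 0.25–4 h (6 mice per time point) and BAL at 0.25–4 h. Samples were citrate-stabilized and assayed by HPLC (LOQ 0.01 mg/liter), with urea correction for ELF. AUCs came from a 9,999-subject simulation.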

A short description of data set [5]: AUC in epithelial lining fluid of mouse. It counts as ADME, tissue-based. A digest of the protocol: as §2
The nature of data set [6]: Plasma protein binding in mouse. It counts as ADME, cell-free. As to conditions: read-out: PPB (converted).
Data set [7] in a line: Fraction unbound in mouse plasma. The data set is classed as ADME, cell-free.
The nature of data set [8]: Clearance in healthy human at 500 mg, iv administered as 2-h infusion every 8 h. The settings on record: in vivo.
Data set [9] can be described thus: AUC in plasma of healthy human at 500 mg, iv administered as 2-h infusion every 8 h.
Data set [10] is described as follows: AUC in epithelial lining fluid of healthy human at 500 mg, iv administered as 2-h infusion every 8 h. The settings on record: in vivo.
The nature of data set [11]: Drug level in plasma of healthy human at 500 mg, iv administered as 2-h infusion every 8 h after 4 hrs.
A short description of data set [12]: Drug level in plasma of healthy human at 500 mg, iv administered as 2-h infusion every 8 h after 6 hrs.
Data set [13] can be described thus: Drug level in plasma of healthy human at 500 mg, iv administered as 2-h infusion every 8 h after 8 hrs.
A short description of data set [14]: Drug level in plasma of healthy human at 500 mg, iv administered as 2-h infusion every 8 h after 2.5 hrs.
The subject of data set [15] is Homo sapiens. Briefly: Volume of distribution in central compartment of healthy human at 500 mg, iv administered as 2-h infusion every 8 h. As to conditions: in vivo.
The nature of data set [16]: Drug level in epithelial lining fluid of healthy human at 500 mg, iv administered as 2-h infusion every 8 h after 4 hrs. As to conditions: read-out: Drug uptake.
The nature of data set [17]: Drug level in epithelial lining fluid of healthy human at 500 mg, iv administered as 2-h infusion every 8 h after 6 hrs. As to conditions: read-out: Drug uptake.
The nature of data set [18]: Drug level in epithelial lining fluid of healthy human at 500 mg, iv administered as 2-h infusion every 8 h after 8 hrs. As to conditions: read-out: Drug uptake.
Data set [19] in a line: Volume of distribution in epithelial lining fluid of healthy human at 500 mg, iv administered as 2-h infusion every 8 h. As to conditions: in vivo.
The nature of data set [20]: Drug level in epithelial lining fluid of healthy human at 500 mg, iv administered as 2-h infusion every 8 h after 2.5 hrs. As to conditions: read-out: Drug uptake.

≈ marks a conversion by molar mass, not a printed value.

As for `Nc1nc(/C(=N/O)C(=O)N[C@@H]2C(=O)N3C(C(=O)O)=C(/C=C4\CCN([C@@H]5CCNC5)C4=O)CS[C@H]23)ns1` [CEFTOBIPROLE], the MIC stood at 0.25 µg/mL (≈ 0.468 µM) in data set [1], 1 µg/mL (≈ 1.87 µM) in [2] and 0.5 µg/mL (≈ 0.935 µM) in data set [3]. Moreover, the AUC in [4] was determined as 68800 ng·h/mL; in data set [5], 46000 ng·h/mL; in data set [9], 98700 ng·h/mL; in data set [10], 25.2 mg·h/L. The fraction unbound in data set [6] and in data set [7] was 0.81 throughout. The compound further showed a CL/F in [8] of 86 mL/min. For the same compound, the concentration at 4 h was 12800 ng/mL in data set [11] and 2000 ng/mL in [16]. Moreover, the concentration at 6 h in [12] was found to be 6910 ng/mL; in data set [17], 4580 ng/mL. Moreover, the concentration at 8 h in [13] is 3650 ng/mL; in data set [18], 1510 ng/mL. Further, the figures for the concentration at 2.5 h in [14] and in [20] were 17700 ng/mL and 2550 ng/mL, respectively. The Vd in data set [15] is 2.849 L; in data set [19], 39.1 L.
